Reference: ChEMBL document CHEMBL4007432, “Discovery and characterization of novel CYP1B1 inhibitors based on heterocyclic chalcones: Overcoming cisplatin resistance in CYP1B1-overexpressing lines” (Eur J Med Chem, 2017)

Tests used:
Cytochrome P450 2C19 = Cytochrome P450 2C19 (Homo sapiens, UniProt P33261); test: Inhibition of human liver CYP2C19 expressed in Saccharomyces cerevisiae YY7 microsomal membranes using DBF as substrate after 10 mins by fluorescence assay; assay type: ADME, Microsomal Membrane
Cytochrome P450 1B1 [1] = target: T1, Cytochrome P450 1B1 (Homo sapiens, UniProt Q16678); test: Inhibition of human liver CYP1B1 expressed in Saccharomyces cerevisiae YY7 microsomal membranes at 5 to 10 uM using 7-ethoxyresorufin as substrate after 10 mins by fluorescence assay
T1 sequence (Q16678 whole entry): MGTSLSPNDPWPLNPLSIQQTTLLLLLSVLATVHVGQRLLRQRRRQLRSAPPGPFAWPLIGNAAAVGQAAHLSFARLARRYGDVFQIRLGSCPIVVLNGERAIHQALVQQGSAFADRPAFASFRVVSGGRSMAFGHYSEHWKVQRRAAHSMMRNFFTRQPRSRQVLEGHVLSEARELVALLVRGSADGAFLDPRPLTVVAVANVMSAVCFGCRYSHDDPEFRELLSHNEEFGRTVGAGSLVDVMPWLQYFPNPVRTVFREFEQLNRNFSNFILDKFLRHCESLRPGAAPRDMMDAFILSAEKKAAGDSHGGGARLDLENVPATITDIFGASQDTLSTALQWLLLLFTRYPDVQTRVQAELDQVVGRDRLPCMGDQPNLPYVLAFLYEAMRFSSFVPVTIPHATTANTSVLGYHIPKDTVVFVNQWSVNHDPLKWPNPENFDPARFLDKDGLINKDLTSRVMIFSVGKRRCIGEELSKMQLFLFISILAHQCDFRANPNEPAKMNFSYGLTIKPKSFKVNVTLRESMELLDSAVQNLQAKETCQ
How it was run: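 Single-concentration screen on CYP1B1 yeast microsomes at 5 µM (10 µM per methods), with 7-ER under the regenerating-system endpoint format: 10 min at 37 °C. Percentage inhibition versus a DMSO control; each compound tested twice.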

Cytochrome P450 1B1 [2] = target: T1, Cytochrome P450 1B1; test: Inhibition of human liver CYP1B1 expressed in Saccharomyces cerevisiae YY7 microsomal membranes using 7-ethoxyresorufin as substrate after 10 mins by fluorescence assay
How it was run: (§1)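 Yeast microsomes (YY7 strain carrying human reductase) held 0.5 pmol CYP with an NADP+/glucose-6-phosphate/G6PDH regenerating system in KPi. Fluorogenic substrate per isoform: 7-ER, CEC, EOMCC or DBF. Six serial 1:20 dilutions were tested, DMSO ≤0.5%. Reactions ran 10 min at 37 °C and were stopped with Tris-acetonitrile. Endpoint fluorescence (530/590 nm for resorufin) was fitted by 4-parameter sigmoid. Triplicate, ≥3 experiments.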

Cytochrome P450 1A2 = target: T2, Cytochrome P450 1A2 (Homo sapiens, UniProt P05177); test: Inhibition of human liver CYP1A2 expressed in Saccharomyces cerevisiae YY7 microsomal membranes using CEC as substrate after 10 mins by fluorescence assay; assay type: ADME, Microsomal Membrane; how it was run: as §1
T2 sequence (P05177 whole entry): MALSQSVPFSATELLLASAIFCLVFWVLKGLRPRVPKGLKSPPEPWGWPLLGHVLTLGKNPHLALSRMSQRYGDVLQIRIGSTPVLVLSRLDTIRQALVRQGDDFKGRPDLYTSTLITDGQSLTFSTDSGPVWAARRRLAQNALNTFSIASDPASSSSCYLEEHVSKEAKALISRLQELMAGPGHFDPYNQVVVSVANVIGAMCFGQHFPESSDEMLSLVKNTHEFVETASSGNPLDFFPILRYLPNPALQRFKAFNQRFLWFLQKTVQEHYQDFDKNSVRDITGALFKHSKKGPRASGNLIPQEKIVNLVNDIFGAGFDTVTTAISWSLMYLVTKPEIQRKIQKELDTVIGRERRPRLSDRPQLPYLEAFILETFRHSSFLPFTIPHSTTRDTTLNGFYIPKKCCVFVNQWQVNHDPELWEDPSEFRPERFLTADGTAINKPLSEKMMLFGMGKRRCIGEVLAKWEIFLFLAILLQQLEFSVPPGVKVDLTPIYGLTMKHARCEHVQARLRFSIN

Cytochrome P450 2C9 = Cytochrome P450 2C9 (Homo sapiens, UniProt P11712); test: Inhibition of human liver CYP2C9 expressed in Saccharomyces cerevisiae YY7 microsomal membranes using DBF as substrate after 10 mins by fluorescence assay; assay type: ADME, Microsomal Membrane
Cytochrome P450 1A1 = target: T3, Cytochrome P450 1A1 (Homo sapiens, UniProt P04798); test: Inhibition of human liver CYP1A1 expressed in Saccharomyces cerevisiae YY7 microsomal membranes using 7-ethoxyresorufin as substrate after 10 mins by fluorescence assay; assay type: ADME, Microsomal Membrane; how it was run: as §1
T3 sequence (P04798 whole entry): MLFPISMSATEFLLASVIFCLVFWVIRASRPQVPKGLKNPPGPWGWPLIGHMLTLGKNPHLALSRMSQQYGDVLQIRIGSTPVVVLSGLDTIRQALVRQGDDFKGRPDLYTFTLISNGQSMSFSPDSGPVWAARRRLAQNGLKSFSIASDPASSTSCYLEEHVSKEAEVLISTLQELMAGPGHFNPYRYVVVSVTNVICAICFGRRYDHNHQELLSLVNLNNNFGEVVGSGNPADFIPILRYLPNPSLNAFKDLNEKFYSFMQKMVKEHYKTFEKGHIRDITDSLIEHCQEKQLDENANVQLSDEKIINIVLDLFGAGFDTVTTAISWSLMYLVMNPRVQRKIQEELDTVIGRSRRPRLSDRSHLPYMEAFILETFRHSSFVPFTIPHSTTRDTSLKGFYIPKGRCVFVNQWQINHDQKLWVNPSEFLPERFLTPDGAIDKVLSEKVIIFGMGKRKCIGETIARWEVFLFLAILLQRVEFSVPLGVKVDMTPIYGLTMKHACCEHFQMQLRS

Cytochrome P450 3A4 = Cytochrome P450 3A4 (Homo sapiens, UniProt P08684); test: Inhibition of human liver CYP3A4 expressed in Saccharomyces cerevisiae YY7 microsomal membranes using DBF as substrate after 10 mins by fluorescence assay; assay type: ADME, Microsomal Membrane
Cytochrome P450 2D6 = Cytochrome P450 2D6 (Homo sapiens, UniProt P10635); test: Inhibition of human liver CYP2D6 expressed in Saccharomyces cerevisiae YY7 microsomal membranes using EOMCC as substrate after 10 mins by fluorescence assay; assay type: ADME, Microsomal Membrane; how it was run: as §1
Sequence of Cytochrome P450 2D6 (P10635 whole entry): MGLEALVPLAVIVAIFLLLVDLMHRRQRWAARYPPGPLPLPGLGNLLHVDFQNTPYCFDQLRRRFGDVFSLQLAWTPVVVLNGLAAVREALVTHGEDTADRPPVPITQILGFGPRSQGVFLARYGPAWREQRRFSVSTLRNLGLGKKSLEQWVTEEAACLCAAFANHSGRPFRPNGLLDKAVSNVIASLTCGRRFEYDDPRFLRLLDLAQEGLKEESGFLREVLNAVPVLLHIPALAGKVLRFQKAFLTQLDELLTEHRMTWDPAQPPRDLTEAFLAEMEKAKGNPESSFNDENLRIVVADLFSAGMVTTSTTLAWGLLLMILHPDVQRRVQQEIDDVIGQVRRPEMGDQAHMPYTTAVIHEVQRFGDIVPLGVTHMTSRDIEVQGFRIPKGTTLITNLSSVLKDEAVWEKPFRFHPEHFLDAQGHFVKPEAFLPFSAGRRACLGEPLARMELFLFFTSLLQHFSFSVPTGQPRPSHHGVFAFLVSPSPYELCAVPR

Sequence of Cytochrome P450 2C19 (P33261 whole entry): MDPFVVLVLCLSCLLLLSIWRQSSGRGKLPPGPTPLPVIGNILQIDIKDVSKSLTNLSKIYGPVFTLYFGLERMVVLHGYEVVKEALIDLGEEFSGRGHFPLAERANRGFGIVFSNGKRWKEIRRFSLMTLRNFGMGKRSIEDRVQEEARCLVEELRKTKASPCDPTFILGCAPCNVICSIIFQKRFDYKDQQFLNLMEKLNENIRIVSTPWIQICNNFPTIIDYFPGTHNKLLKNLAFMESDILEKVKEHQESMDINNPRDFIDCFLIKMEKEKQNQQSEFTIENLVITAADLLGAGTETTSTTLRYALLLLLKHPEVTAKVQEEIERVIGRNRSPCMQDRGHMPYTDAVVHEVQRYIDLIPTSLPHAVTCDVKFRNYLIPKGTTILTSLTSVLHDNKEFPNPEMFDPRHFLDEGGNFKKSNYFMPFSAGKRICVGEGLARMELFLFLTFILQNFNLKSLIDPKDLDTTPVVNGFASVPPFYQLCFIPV
Sequence of Cytochrome P450 2C9 (P11712 whole entry): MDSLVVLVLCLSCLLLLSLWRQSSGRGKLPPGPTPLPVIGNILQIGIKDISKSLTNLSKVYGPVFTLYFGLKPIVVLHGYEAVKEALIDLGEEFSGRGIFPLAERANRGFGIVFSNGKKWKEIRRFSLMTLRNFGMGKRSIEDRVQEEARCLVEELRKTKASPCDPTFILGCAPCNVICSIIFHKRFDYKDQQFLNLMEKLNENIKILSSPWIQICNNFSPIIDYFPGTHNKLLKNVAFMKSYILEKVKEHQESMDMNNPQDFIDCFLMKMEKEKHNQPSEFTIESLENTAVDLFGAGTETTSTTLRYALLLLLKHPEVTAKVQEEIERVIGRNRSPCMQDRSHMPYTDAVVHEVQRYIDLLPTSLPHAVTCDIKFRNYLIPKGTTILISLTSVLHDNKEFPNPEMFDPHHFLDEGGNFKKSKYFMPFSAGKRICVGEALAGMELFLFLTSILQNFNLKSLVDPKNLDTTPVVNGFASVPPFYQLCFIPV
Sequence of Cytochrome P450 3A4 (P08684 whole entry): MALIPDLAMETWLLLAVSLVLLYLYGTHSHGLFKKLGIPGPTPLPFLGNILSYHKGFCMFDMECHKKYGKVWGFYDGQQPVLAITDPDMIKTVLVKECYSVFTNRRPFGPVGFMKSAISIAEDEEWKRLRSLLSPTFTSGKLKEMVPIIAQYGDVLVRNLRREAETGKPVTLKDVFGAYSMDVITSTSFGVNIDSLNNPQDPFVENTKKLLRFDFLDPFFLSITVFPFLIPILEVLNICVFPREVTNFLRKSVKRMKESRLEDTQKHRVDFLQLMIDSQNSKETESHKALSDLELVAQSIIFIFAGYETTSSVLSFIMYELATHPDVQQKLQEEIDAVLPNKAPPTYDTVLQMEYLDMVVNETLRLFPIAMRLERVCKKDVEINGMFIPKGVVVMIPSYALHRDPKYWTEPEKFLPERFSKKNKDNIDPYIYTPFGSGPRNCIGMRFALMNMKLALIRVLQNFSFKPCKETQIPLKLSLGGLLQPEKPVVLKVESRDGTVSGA

Row | Structure (SMILES) | IC50 (Cytochrome P450 2C19) [nM] | inhibition (INH) (Cytochrome P450 1B1 [1]) | IC50 (Cytochrome P450 1B1 [2]) [nM] | IC50 (Cytochrome P450 1A2) [nM] | IC50 (Cytochrome P450 2C9) [nM] | IC50 (Cytochrome P450 1A1) [nM] | IC50 (Cytochrome P450 3A4) [nM] | IC50 (Cytochrome P450 2D6) [nM]
1 | O=C(/C=C/c1cccnc1)c1cc2ccccc2c2ccccc12 | – | Active | 133 | 669 | – | 58 | – | –
2 | COc1ccc(C(=O)/C=C/c2cccnc2)c(OC)c1OC | – | Active | 137 | 176 | – | 5300 | – | –
3 | O=C(/C=C/c1ccc(F)c(F)c1)c1cccnc1 | – | Active | 120 | 860 | – | 11800 | – | –
4 | COc1ccc(C(=O)/C=C/c2cccnc2)cc1 | – | Active | 525 | 2400 | – | 3600 | – | –
5 | O=C(/C=C/c1ccccc1)c1cccnc1 | > 20000 | Active | 77 | 4700 | > 20000 | 31800 | 11100 | 8200
6 | COc1ccc(C(=O)/C=C/c2cccnc2)c(OC)c1 | > 20000 | Active | 93 | 432 | > 20000 | 1500 | 11000 | 7700
7 | O=C(/C=C/c1cccnc1)c1ccc2ccc3cccc4ccc1c2c34 | – | Active | 162 | 2100 | – | 2200 | – | –
8 | O=C(/C=C/c1cccc(O)c1)c1cccnc1 | – | Active | 466 | 2900 | – | 25000 | – | –
9 | COc1ccc(/C=C/C(=O)c2cccnc2)cc1O | – | Active | 112 | 1700 | – | 2600 | – | –
10 | COc1cc(OC)cc(C(=O)/C=C/c2cccnc2)c1 | – | Active | 106 | 306 | – | 879 | – | –
11 | O=C(/C=C/c1ccncc1)c1ccc2ccccc2c1 | – | Active | 187 | 300 | – | 907 | – | –
12 | COc1cccc(C(=O)/C=C/c2cccnc2)c1 | – | Active | 130 | 480 | – | 3500 | – | –
13 | O=C(/C=C/c1cccnc1)c1ccc(-c2ccccc2)cc1 | – | Active | 189 | 2300 | – | 17000 | – | –
14 | COc1ccc(C(=O)/C=C/c2cccnc2)cc1OC | – | Active | 176 | 705 | – | 3100 | – | –
15 | COc1cc(/C=C/C(=O)c2cccnc2)cc(OC)c1OC | – | Active | 349 | 515 | – | 288 | – | –

Stronger by IC50 (Cytochrome P450 1B1 [2]), values ahead:

Row | IC50 (Cytochrome P450 2C19) [nM] | inhibition (INH) (Cytochrome P450 1B1 [1]) | IC50 (Cytochrome P450 1B1 [2]) [nM] | IC50 (Cytochrome P450 1A2) [nM] | IC50 (Cytochrome P450 2C9) [nM] | IC50 (Cytochrome P450 1A1) [nM] | IC50 (Cytochrome P450 3A4) [nM] | IC50 (Cytochrome P450 2D6) [nM] | Structure (SMILES)
16 | > 20000 | Active | 64 | 162 | > 20000 | 2600 | 14000 | 8000 | O=C(/C=C/c1cccnc1)c1cccc(Br)c1
17 | > 20000 | Active | 59 | 238 | > 20000 | 3400 | 12500 | 10600 | O=C(/C=C/c1cccnc1)c1cccc(Cl)c1
18 | > 20000 | Active | 32 | 752 | > 20000 | 10500 | 1280 | 1000 | COc1cccc(/C=C/C(=O)c2cccnc2)c1
19 | > 20000 | Active | 31 | 168 | > 20000 | 297 | 11800 | 8800 | COc1ccc(/C=C/C(=O)c2cccnc2)c(OC)c1OC
20 | > 20000 | Active | 29 | 1500 | > 20000 | 1500 | 12000 | 14000 | O=C(/C=C/c1ccc2c(c1)OCO2)c1cccnc1
21 | > 20000 | Active | 19 | 258 | > 20000 | 1400 | 53000 | 1100 | COc1ccc(/C=C/C(=O)c2cccnc2)cc1OC
22 | > 20000 | Active | 15 | 220 | > 20000 | 4700 | 1520 | 1740 | COc1ccccc1/C=C/C(=O)c1cccnc1
23 | > 20000 | Active | 15 | 636 | > 20000 | 349 | 28000 | 4400 | O=C(/C=C/c1cccnc1)c1ccc2ccccc2c1
